Results taken from ChEMBL document CHEMBL1926677, “Further structure-activity relationship studies on 8-substituted-3-[2-(diarylmethoxyethylidenyl)]-8-azabicyclo[3.2.1]octane derivatives at monoamine transporters” (Bioorg Med Chem, 2011).

Legend:
[1] = molecular target: Sodium-dependent dopamine transporter (Rattus norvegicus, UniProt P23977); assay: Displacement of [3H]WIN35428 from DAT in Sprague-Dawley rat brain homogenates after 1 hr by scintillation counting; assay type: tissue-based
Outline: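 Male Sprague-Dawley rats (200–250 g); caudate-putamen homogenised in ice-cold modified Krebs-HEPES buffer pH 7.4, washed by repeated 20,000 × g spins; fresh membranes ~0.3% w/v (150–300 µg protein). Nonspecific: 100 µM cocaine.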

[2] = molecular target: Sodium-dependent serotonin transporter (Rattus norvegicus, UniProt P31652); assay: Displacement of [3H]citalopram from SERT in Sprague-Dawley rat brain homogenates after 60 mins by liquid scintillation counting; assay type: tissue-based
Sodium-dependent serotonin transporter, sequence (P31652 whole entry): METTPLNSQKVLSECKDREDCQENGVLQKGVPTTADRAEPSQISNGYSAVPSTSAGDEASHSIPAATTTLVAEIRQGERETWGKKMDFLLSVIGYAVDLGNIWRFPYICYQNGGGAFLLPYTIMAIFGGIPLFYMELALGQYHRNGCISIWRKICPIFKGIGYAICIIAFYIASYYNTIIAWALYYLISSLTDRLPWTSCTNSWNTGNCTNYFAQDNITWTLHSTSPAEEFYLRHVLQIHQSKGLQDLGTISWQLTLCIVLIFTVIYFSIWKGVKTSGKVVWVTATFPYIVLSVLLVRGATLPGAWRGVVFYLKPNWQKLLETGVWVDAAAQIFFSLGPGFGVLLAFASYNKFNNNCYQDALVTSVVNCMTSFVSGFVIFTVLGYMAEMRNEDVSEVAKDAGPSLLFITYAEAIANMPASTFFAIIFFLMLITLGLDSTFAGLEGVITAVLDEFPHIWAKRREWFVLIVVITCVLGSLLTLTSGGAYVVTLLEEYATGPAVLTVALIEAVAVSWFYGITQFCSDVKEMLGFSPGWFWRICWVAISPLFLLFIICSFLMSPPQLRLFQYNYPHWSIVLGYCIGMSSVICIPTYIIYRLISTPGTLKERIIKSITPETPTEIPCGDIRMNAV
Outline: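 Midbrain from male Sprague-Dawley rats (200–225 g), frozen, homogenised in 50 mM Tris with 120 mM NaCl, 5 mM KCl (pH 7.4, 25 °C), washed at 20,000 × g. Nonspecific: 1 µM citalopram. GF/B filters in polyethylenimine, liquid scintillation counting.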

Transporter = Transporter (Rattus norvegicus, UniProt Q63380); assay: Displacement of [3H]nisoxetine from NET in Sprague-Dawley rat brain cortex membranes after 1 hr; assay type: cell membranes, Membrane
Transporter, sequence (Q63380 whole entry): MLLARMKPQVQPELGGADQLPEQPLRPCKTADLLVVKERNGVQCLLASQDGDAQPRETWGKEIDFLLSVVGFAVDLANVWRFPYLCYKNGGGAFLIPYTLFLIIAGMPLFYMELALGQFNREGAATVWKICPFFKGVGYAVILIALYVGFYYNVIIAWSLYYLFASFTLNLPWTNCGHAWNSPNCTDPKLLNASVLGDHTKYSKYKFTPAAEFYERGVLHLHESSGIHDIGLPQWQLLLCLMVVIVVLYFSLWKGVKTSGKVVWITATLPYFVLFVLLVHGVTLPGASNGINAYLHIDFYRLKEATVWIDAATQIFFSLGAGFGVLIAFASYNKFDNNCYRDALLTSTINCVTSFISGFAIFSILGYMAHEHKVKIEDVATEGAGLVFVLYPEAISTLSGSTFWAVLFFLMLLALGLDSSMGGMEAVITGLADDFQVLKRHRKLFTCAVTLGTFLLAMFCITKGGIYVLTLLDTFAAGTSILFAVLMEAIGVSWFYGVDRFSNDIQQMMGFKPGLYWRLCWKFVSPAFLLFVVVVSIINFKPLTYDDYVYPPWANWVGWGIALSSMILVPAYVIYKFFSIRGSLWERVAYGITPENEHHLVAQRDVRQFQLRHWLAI
Outline: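 Rat frontal cortex membranes in 50 mM Tris, 120 mM NaCl, 5 mM KCl, pH 7.4, washed at 50,000 × g, 8 mg wet tissue/tube. 0.5 nM [3H]nisoxetine, 1 h on ice; GF/B filters presoaked in 0.05% PEI. Nonspecific: 1 µM desipramine. Compounds first screened at 1 µM for displacement.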

Rattus norvegicus [3] = organism: Rattus norvegicus; assay: Selectivity ratio of Ki for SERT in Sprague-Dawley rat brain homogenates to Ki for DAT in Sprague-Dawley rat brain homogenates; assay type: tissue-based
Rattus norvegicus [4] = organism: Rattus norvegicus; assay: Selectivity ratio of Ki for NET in Sprague-Dawley rat brain cortex membranes to Ki for DAT in Sprague-Dawley rat brain homogenates; assay type: cell membranes; conditions: Membrane
[5] = Selectivity ratio of DAT over SERT

Sodium-dependent dopamine transporter, sequence (P23977 whole entry): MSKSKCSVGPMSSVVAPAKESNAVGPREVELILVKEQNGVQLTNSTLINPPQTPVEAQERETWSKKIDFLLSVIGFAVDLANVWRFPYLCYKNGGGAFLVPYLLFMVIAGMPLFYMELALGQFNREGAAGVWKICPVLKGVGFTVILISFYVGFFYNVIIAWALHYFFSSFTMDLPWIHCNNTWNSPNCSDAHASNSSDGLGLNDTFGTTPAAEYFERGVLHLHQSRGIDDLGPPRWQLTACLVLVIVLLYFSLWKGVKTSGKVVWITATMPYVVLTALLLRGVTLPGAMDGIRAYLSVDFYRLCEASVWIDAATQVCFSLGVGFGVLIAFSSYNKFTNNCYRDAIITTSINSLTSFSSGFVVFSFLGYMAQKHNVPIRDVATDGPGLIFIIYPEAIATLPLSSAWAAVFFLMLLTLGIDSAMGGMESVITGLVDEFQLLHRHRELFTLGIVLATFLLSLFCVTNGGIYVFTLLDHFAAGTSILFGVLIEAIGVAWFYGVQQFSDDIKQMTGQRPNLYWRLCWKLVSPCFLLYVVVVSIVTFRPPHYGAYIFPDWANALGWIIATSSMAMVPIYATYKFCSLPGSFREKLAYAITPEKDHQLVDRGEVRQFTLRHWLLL

SMILES | Ki [1] [nM] | Ki [2] [nM] | Ki (Transporter) [nM] | Ratio Ki (Rattus norvegicus [3]) | Ratio Ki (Rattus norvegicus [4]) | Ratio [5]
Cc1ccc(CN2[C@@H]3CC[C@H]2C/C(=C/COC(c2ccc(F)cc2)c2ccc(F)cc2)C3)cc1 | 6.1 | 405 | 2750 | 68 | 450 | –
CN1[C@@H]2CC[C@H]1C/C(=C/COC(c1ccc(F)cc1)c1ccc(F)cc1)C2 | 19 | – | – | – | – | 300
CCN1[C@@H]2CC[C@H]1C/C(=C/COC(c1ccc(F)cc1)c1ccc(F)cc1)C2 | 40 | 5960 | 3580 | 149 | 89 | –
C(/COC(c1ccccc1)c1ccccc1)=C1/C[C@H]2CC[C@@H](C1)N2CC1CC1 | 169 | – | – | – | – | –
Fc1ccc(C(OC/C=C2\C[C@H]3CC[C@@H](C2)N3CCCc2ccccc2)c2ccc(F)cc2)cc1 | – | – | – | – | – | 300
CCCN1[C@@H]2CC[C@H]1C/C(=C/COC(c1ccc(F)cc1)c1ccc(F)cc1)C2 | 41 | 5460 | 2850 | 133 | 69 | –
Clc1ccc(CN2[C@@H]3CC[C@H]2C/C(=C/COC(c2ccccc2)c2ccccc2)C3)cc1 | 7.6 | 544 | 2710 | 72 | 554 | –
Fc1ccc(C(OC/C=C2\C[C@H]3CC[C@@H](C2)N3Cc2ccccc2)c2ccc(F)cc2)cc1 | – | 2220 | – | – | – | –
Fc1ccc(C(OC/C=C2\C[C@H]3CC[C@@H](C2)N3Cc2ccc(Cl)cc2)c2ccc(F)cc2)cc1 | 3.9 | 656 | 5300 | 168 | 1360 | –
CCCN1[C@@H]2CC[C@H]1C/C(=C/COC(c1ccccc1)c1ccccc1)C2 | 245 | – | – | – | – | –
C=CCN1[C@@H]2CC[C@H]1C/C(=C/COC(c1ccc(F)cc1)c1ccc(F)cc1)C2 | 21 | 3460 | 3120 | 167 | 149 | –
CCN1[C@@H]2CC[C@H]1C/C(=C/COC(c1ccccc1)c1ccccc1)C2 | 286 | – | – | – | – | –
Fc1ccc(CN2[C@@H]3CC[C@H]2C/C(=C/COC(c2ccccc2)c2ccccc2)C3)cc1 | 7 | 4090 | 3340 | 585 | 477 | –
Fc1ccc(C(OC/C=C2\C[C@H]3CC[C@@H](C2)N3CC2CC2)c2ccc(F)cc2)cc1 | 4 | 4240 | 2500 | 1060 | 625 | –
C=CCN1[C@@H]2CC[C@H]1C/C(=C/COC(c1ccccc1)c1ccccc1)C2 | 143 | – | – | – | – | –
Cc1ccc(CN2[C@@H]3CC[C@H]2C/C(=C/COC(c2ccccc2)c2ccccc2)C3)cc1 | 13 | 746 | 1770 | 57 | 136 | –
C#CCN1[C@@H]2CC[C@H]1C/C(=C/COC(c1ccccc1)c1ccccc1)C2 | 536 | – | – | – | – | –
C(/COC(c1ccccc1)c1ccccc1)=C1/C[C@H]2CC[C@@H](C1)N2Cc1ccccc1 | 48 | 5420 | 1390 | 113 | 29 | 300
C(/COC(c1ccccc1)c1ccccc1)=C1/C[C@H]2CC[C@@H](C1)N2CCCc1ccccc1 | – | – | – | – | – | 300
Fc1ccc(CN2[C@@H]3CC[C@H]2C/C(=C/COC(c2ccc(F)cc2)c2ccc(F)cc2)C3)cc1 | 4.9 | 1140 | 3150 | 234 | 643 | –
CN1[C@@H]2CC[C@H]1C/C(=C/COC(c1ccccc1)c1ccccc1)C2 | 130 | – | – | – | – | 300
